Compound activity (PubChem)
A selection: hits, their analogues and other compounds. The true share with any hit is near 3.3%.
TCR CD3 inh: human TCR-CD3 binding inhibition | AID 651800 | inhibition, % at 9.4 µM | TAMRA-labeled TCR probe fluorescence, biochemical | hit rate 0.37% among 360,000; in the data active = inhibition above about 19%;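 also: recombinant mutant TCR 2C K166C tagged with TAMRA read by polarization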
PRMT1 FP inh: blocks human protein arginine methyltransferase 1 | recombinant PRMT1, activity-based probe fluorescence polarization | inhibition, % at 2.79 µM | hit rate 1.3% among 370,000 | AID 652257;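 active = inhibition above about 21% made by adding two undisclosed values, limit read from the data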
ABHD4 inh: inhibitors of mouse ABHD4; Q8VD66; purified mABHD4, FP-Rh probe fluorescence polarization; inhibition, % at 8.92 µM; hit rate 0.54% among 370,000; AID 720543;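 active = inhibition exceeding the mean over every tested compound plus 3 SD, cut at about 30% in these data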
Target sequence (Q8VD66 whole entry, looked up): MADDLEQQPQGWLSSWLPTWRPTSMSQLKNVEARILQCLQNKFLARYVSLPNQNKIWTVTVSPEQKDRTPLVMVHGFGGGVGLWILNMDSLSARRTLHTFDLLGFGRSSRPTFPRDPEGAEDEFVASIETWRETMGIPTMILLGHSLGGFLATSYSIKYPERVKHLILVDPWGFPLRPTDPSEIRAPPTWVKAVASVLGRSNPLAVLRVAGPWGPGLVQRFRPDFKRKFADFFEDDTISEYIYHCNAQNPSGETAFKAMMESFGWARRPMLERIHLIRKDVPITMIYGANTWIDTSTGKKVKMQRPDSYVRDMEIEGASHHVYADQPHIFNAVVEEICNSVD
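Test system: mouse ABHD4 enzyme, wild type. Reagent: FP-Rh fluorescent activity-based probe, added after compound pre-incubation. Timing: pre-incubation 45 min, probe exposure 60 min, at 25 °C. Technique: FP readout, ex 525 nm / em 598 nm. Benchmarks: high control S159A mutant with DMSO, low control median of compound wells.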
rCAG binder: molecules binding r(CAG) RNA repeats; r(CAG) RNA repeat, TO-PRO-1 dye displacement fluorescence; inhibition, % at 3 µM; hit rate 1.3% among 370,000; AID 651821;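 active = inhibition above the plate cutoff, the mean of all test compounds on that plate plus 3 SD, cut at about 35% in these data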;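 also: higher means more dye released from RNA so lower well fluorescence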
SIAE primary: blocks human sialic acid acetylesterase; Q9HAT2; SIAE FP-Rh probe binding, fluorescence polarization; inhibition, % at 9.66 µM; hit rate 0.69% among 370,000;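 active = inhibition above a cutoff: mean of compounds within the control limits plus 3 SD of those, cut at about 17% in these data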
Numbers stand for hits; 0 = inactive; - = no result given; ! = not active in a repeat.

SMILES	TCR CD3 inh	PRMT1 FP inh	ABHD4 inh	rCAG binder	SIAE primary
CNc1cccnc1C=NNC(N)=S	0	24.2	0	0	0
COc1ccc(N=C2NC(=O)/C(=C/c3ccc(O)c(OC)c3)S2)cc1	0	0	0	0	0
Cc1nn(Cc2ccc(C(=O)NC(C)(C)C)o2)c(C)c1Br	0	24	0	0	0
COC(=O)C(CC(=O)c1ccc(C)cc1)n1cccn1 (stereo unspecified)	0	0	0	0	0
CCCCCNC(=O)C(c1ccc(C(F)(F)F)cc1)n1c(=O)c(-c2ccco2)nc2ccccc21 (stereo unspecified)	0	25	0	0	0
CC(C)(C)NC(=O)C(c1cccc2ccccc12)n1c(=O)c(-c2ccco2)nc2ccccc21 (stereo unspecified)	0	21.7	0	43.7	0
COC(=O)c1ccc(NCc2cc(O)ccc2O)cc1O	0	23.1	0	0	0
CCC(CO)Nc1cccc2c1S(=O)(=O)N(Cc1cn(Cc3cccc(C(F)(F)F)c3)nn1)Cc1ccccc1O2 (stereo unspecified)	-	0	0	0	0
O=C(c1cc(Cl)cc(Cl)c1)N1CC[C@H]2[C@H](CCCN2Cc2ccc(F)cc2)C1	-	0	0	0	0
COc1cccc(N=C2NC(=O)/C(=C/c3cc([N+](=O)[O-])ccc3O)S2)c1	0	0	0	0	0
COc1ccc(Cc2c(O)nc(SCC(=O)c3ccc(OC)cc3)[nH]c2=O)cc1	0	22	0	0	0
Cc1nc2ccc(S(=O)(=O)NCC(=O)N(C)Cc3ccccc3Cl)cc2s1	-	0	0	0	0
Clc1ccc(C[n+]2csc3ccccc32)cc1	0	63.0	0	0	0
COc1ccc(CC(=O)Nc2cccc(C(=O)Nc3ccccc3C(=O)O)c2)cc1OC	0	0	0	0	0
O=C(CSc1nc2ccc([N+](=O)[O-])cc2[nH]1)c1ccc2ccccc2c1	0	0	0	37.0	0
Cc1ccc(S(=O)(=O)N2[C@@H](c3ccc(Br)cc3)C(C(=O)O)=CC[C@H]2c2ccc(C(C)C)cc2)cc1	0	0	0	0	0
COc1cc(C)ccc1S(=O)(=O)NC(=O)C1(C)CCN1C(=O)Cc1ccc(Cl)cc1Cl (stereo unspecified)	0	0	0	0	0
O=C(NCCCN1CCOCC1)c1ccccc1NS(=O)(=O)c1cc([N+](=O)[O-])ccc1Cl	0	0	0	0	0
N#CCC[C@H]1CC[C@]2(CCCN(Cc3cccc4ccccc34)C2)O1	-	0	0	0	0
Cc1ccc(/C=C2/SC(=S)N(C3CCCCC3)C2=O)o1	0	0	0	55.4	0
Cc1cccc(C(=O)Nc2scc(-c3ccc(Br)cc3)c2C(=O)O)c1	0	0	0	0	0
Cc1ccc(NC(=O)CN2C(=O)N/C(=C/c3cc(C)n(-c4cccc(C(=O)O)c4)c3C)C2=O)cc1	0	25	0	71	0
COc1cc(/C=C2\SC(c3ccc(C)cc3)=NC2=O)ccc1O	0	29.0	0	0	0
COc1cc(C2Nc3cccc4cccc(c34)N2)cc(OC)c1O	0	0	0	36.0	46.7
C/C(=N/NC(=O)Cc1cccs1)c1cccc([N+](=O)[O-])c1	-	0	0	0	0
SMILES	TCR CD3 inh	PRMT1 FP inh	ABHD4 inh	rCAG binder	SIAE primary
O=c1c2cc3cc(Cl)ccc3nc2ncn1N1CCCCC1	-	0	0	0	0
CCN(CC(=O)NCc1cccs1)C(=O)c1ccc(-c2ccc(F)cc2)o1	0	24.1	0	0	0
COc1ccc(CNC(=O)O[C@H]2CC[C@@]34CCCN3C(=O)CCC[C@H]4C2)cc1OC	-	0	0	-	0
COC(=O)c1cc2c(c3c4cc(C)ccc4n(C(=O)c4ccccc4)c13)C(=O)N(Cc1ccccc1)C2	0	0	0	0	0
Nc1cc(-c2ccncc2)c[nH]c1=O	0	23.6	0	0	0
CC(C)(C=O)C1=CC(=O)c2ccccc2C1=O	0	52.3	36.7	0	0
Cc1ccc(NC(=O)c2cc(NC(=O)C3CC=CCC3C(=O)O)ccc2N2CCOCC2)cc1Cl (stereo unspecified)	0	0	0	35	0
CCOc1ccc(/C(CCC(=O)O)=N/NC(=S)NCCc2ccccc2)cc1	0	0	0	35.8	0
COc1ccc(O)c(/C=C2/SC(=S)N(Cc3ccccc3)C2=O)c1	0	22.5	0	0	0
COc1ccc(CN2C/C(=C/c3ccc(C)cc3)N3C(=O)C[C@@H](c4ccccc4)N=C23)c(OC)c1	-	0	0	0	0
Cc1ccccc1C(=O)NC1CCCCN(Cc2cccc(Cl)c2)C1=O (stereo unspecified)	-	0	0	0	0
